Experimental data: ChEMBL document CHEMBL1129512, “Studies on the mechanism of phosphatidylinositol 3-kinase inhibition by wortmannin and related analogs” (J Med Chem, 1996)

How the values were obtained:
[1] = In vitro inhibitory activity against Phosphatidylinositol 3-Kinase
In short: (§1)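 Purified PI 3-kinase from bovine brain was used as the enzyme source. Results are reported as IC50 values.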

Mus musculus [2] = test: In vivo inhibition of tumor growth in C3H Mammary model was evaluated at dose 2.0 mg/kg peroral administration; format: functional; details: route oral
In short: (§2)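 Murine C3H mammary tumour fragments were implanted subcutaneously by trochar in the axillary region, in groups of 10 randomized mice. Oral dosing started 1 day after implant, daily ×10, as a suspension in 2.5% emulphor EL-620 in 0.9% NaCl (water for one analog). Tumour weight, calculated as length×width²×0.5 from calipers, was measured the day after the last dose. Percent inhibition was calculated versus controls. Groups with >25% lethality were scored toxic.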

Mus musculus [3] = test: In vivo inhibition of tumor growth in C3H Mammary model was evaluated at dose 4.0 mg/kg peroral administration; format: functional; details: route oral; in short: as §2
Mus musculus [4] = test: In vivo inhibition of tumor growth in C3H Mammary model was evaluated at dose 10 mg/kg peroral administration; format: functional; details: route oral; in short: as §2
Mus musculus [5] = test: In vivo inhibition of tumor growth in C3H Mammary model was evaluated at dose 5.0 mg/kg peroral administration; range is 60-79%; format: functional; details: route oral; in short: as §2
[6] = Inhibition of Phosphatidylinositol 3-Kinase; in short: as §1
Mus musculus [7] = test: In vivo inhibition of tumor growth in C3H Mammary model was evaluated at dose 16 mg/kg peroral administration; format: functional; details: route oral
In short: (§3)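 Murine tumours were serially passaged as tumour fragments, implanted s.c. by trochar in the axillary region. Daily oral dosing began 1 day after implant, as a suspension in 2.5% emulphor EL-620 in 0.9% NaCl. There were 10 randomized mice per group. Tumours were measured by caliper the day after the last dose, with weight = length × width² × 0.5. Inhibition was 100 × (1 − mean treated/mean control weight). A group was toxic if lethality was >25%.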

Mus musculus [8] = test: In vivo inhibition of tumor growth in C3H Mammary model was evaluated at dose 8.0 mg/kg peroral administration; range is 60-79%; format: functional; details: route oral; in short: as §3

CCC/N=C\C1=C(O)O[C@H](COC)[C@@]2(C)C1=C(O)C(=O)C1=C2[C@H](OC(C)=O)C[C@]2(C)C(=O)CC[C@@H]12
IC50 [1]: > 500 nM

COC[C@H]1OC(=O)c2c(C)oc3c2[C@@]1(C)C1=C(C3=O)[C@@H]2CCC(=O)[C@@]2(C)C[C@H]1OC(C)=O
IC50 [1]: > 500 nM

COC[C@H]1OC(=O)c2coc3c2[C@@]1(C)C1=C(C3=O)[C@@H]2CCC(=O)[C@@]2(C)CC1
inhibition in vivo at 2 mg/kg (Mus musculus [2]): < 60%
inhibition in vivo at 4 mg/kg (Mus musculus [3]): > 25%
IC50 [1]: 17 nM

COC[C@H]1OC(=O)c2coc3c2[C@@]1(C)C1=C(C3=O)[C@@H]2C[C@@H](Br)C(=O)[C@@]2(C)C[C@H]1OC(C)=O
IC50 [1]: 77 nM

COC[C@H]1OC(=O)c2coc3c2[C@@]1(C)C1=C(C3=O)[C@@H]2CC=C(OC(C)=O)[C@@]2(C)C[C@H]1OC(C)=O
IC50 [1]: 59 nM

CCCCS/C=C1\C(=O)O[C@H](COC)[C@@]2(C)C1=C(O)C(=O)C1=C2[C@H](OC(C)=O)C[C@]2(C)C(=O)CC[C@@H]12
IC50 [1]: 52 nM

CCN(/C=C1\C(=O)O[C@H](COC)[C@@]2(C)C1=C(O)C(=O)C1=C2[C@H](OC(C)=O)C[C@]2(C)C(=O)CC[C@@H]12)CC
inhibition in vivo at 10 mg/kg (Mus musculus [4]): > 25%
inhibition in vivo at 5 mg/kg (Mus musculus [5]): 79%
IC50 [6]: 80 nM

COC[C@H]1OC(O)=C(C=N)C2=C(O)C(=O)C3=C([C@H](OC(C)=O)C[C@]4(C)C(=O)CC[C@@H]34)[C@]21C
IC50 [1]: > 500 nM

COC[C@H]1OC(=O)c2coc3c2[C@@]1(C)C1=CC[C@]2(C)C(=O)CC[C@H]2C1C3=O (stereo not given in full)
inhibition in vivo at 16 mg/kg (Mus musculus [7]): > 25%
inhibition in vivo at 8 mg/kg (Mus musculus [8]): 79%
IC50 [1]: 54 nM
